Compound activity from PubChem.
Lipid droplet – inhibitors of hepatocyte lipid droplet formation, primary screen, imaging, high-throughput imaging, BODIPY stain. inhibition, % at 6.5 µM. 0.4% of 240,000 active. AML12 mouse hepatocytes, oleate lipid droplets;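 active means lipid droplet intensity inhibited by at least 50%, with more than 500 cells counted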
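Assay system: AML12 mouse liver cells | Compound dosing: One dose, 6.5 µM compound | Read-out basis: Droplet intensity reduction, % inhibition | Measured by: Fluorescence imaging, 20x objective, two fields per well | Schedule: Overnight treatment with compound plus oleate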
MC4R barr agon – MC4R agonists recruiting beta-arrestin, primary screen, cell-based, luminescence, agonist arm of biased-ligand search. Melanocortin receptor 4 (Homo sapiens), P32245. U2OS MC4R beta-arrestin complementation; percent of melanotan II response, DMSO zero. activation, % at 8.9 µM. 0.98% of 360,000 active. AID 540308, 2011;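 active means activation above a per-plate cutoff, the mean activation of sample wells on that plate plus 3 SD, cut at about 8% in these data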
Target sequence (P32245 whole entry, looked up): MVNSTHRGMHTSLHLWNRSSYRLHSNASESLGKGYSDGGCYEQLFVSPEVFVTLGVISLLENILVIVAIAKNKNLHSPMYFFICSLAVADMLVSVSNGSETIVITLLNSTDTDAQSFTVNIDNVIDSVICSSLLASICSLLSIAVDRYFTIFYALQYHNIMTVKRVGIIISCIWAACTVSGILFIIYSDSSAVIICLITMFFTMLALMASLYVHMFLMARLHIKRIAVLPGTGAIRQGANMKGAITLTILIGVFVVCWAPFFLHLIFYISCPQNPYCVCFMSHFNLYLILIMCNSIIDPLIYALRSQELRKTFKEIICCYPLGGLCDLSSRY
PREPL inhibitor – PREPL enzyme inhibitors, primary screen, biochemical, fluorescence polarization; Prolyl endopeptidase-like (Homo sapiens), Q4J6C6; recombinant PREPL, fluorescence polarization activity-based probe; inhibition, % at 5.96 µM; 0.68% of 320,000 active; AID 2751, 2010; in the data active means inhibition above about 43%;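 further: 0% = enzyme with DMSO and 100% = wells lacking enzyme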
NTR1 agonist – agonists of human NTR1, primary screen, imaging, U2OS cells, beta-arrestin-GFP, high content; Neurotensin receptor type 1 (Homo sapiens), P30989; NTR1-U2OS beta-arrestin-GFP spot imaging, agonist mode; activation, % at 20 µM; 0.17% of 330,000 active;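 active means activation at or above 40% of the spot to cytoplasm intensity ratio, with at least 20 cells analyzed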;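 further: 0% = DMSO without peptide and 100% = 100 nM NTR1 peptide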
MC4R antag cAMP – MC4R antagonists of cAMP signaling, primary screen, cell-based, TR-FRET, antagonist arm of biased-ligand search | MC4R-expressing cells, MTII-stimulated cAMP, LANCE TR-FRET | inhibition, % at 6.5 µM | 0.48% of 360,000 active;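 active means inhibition above its plate's cutoff, the mean of tested wells on that plate plus 3 SD, cut at about 29% in these data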;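 further: 0% = Melanotan II alone and 100% = Melanotan II plus saturating MCL0020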
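material = U2OS cells stably expressing human melanocortin 4 receptor (MC4R) | also added = Melanotan II challenge | dosing = single nominal compound dose of 6.5 µM | detection = TR-FRET with Eu-cAMP and labeled anti-cAMP, 671 nm | replication = singlicate | timing = compound 30 min, challenge 1 h, detection 1 h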
HTR2A ag – mouse Htr2a agonists via beta-arrestin recruitment, primary screen, cell-based, luminescence. 5-hydroxytryptamine receptor 2A (Mus musculus), P35363. CHO-K1 mHTR2A beta-arrestin complementation; percent of 30 µM serotonin response. activation, % at 7.6 µM. 0.66% of 360,000 active. AID 624169, 2012;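 active means activation above a run cutoff, the mean activation of all tested compounds plus 3 SD, cut at about 14% in these data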;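 further: 0% = plate median of compound wells and 100% = 30 µM serotonin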
cAMP nonselect – nonselective cAMP signaling inhibitors, parental cells, counter-screen for MC4R biased antagonist project, cell-based, TR-FRET, U2OS, forskolin, triplicate; shares compounds with MC4R antag cAMP; LANCE TR-FRET; inhibition, % at 6.5 µM; 26% of 1,600 active; AID 602193, 2012;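 active means mean inhibition over triplicates above the low-control well mean plus 3 SD, set per campaign, cut at about 13% in these data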;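 further: signal is single emission at 671 nm which falls as cellular cAMP rises; 0% = forskolin-stimulated wells and 100% = buffer without forskolin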
MC4R antag conf – MC4R cAMP antagonists, retest, confirmation, cell-based, TR-FRET; shares compounds with MC4R antag cAMP; MC4R-expressing cells, MTII-stimulated cAMP; inhibition, % at 6.5 µM; 27% of 1,600 active; AID 602195, 2012; in the data active means inhibition above about 29%;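 further: 0% = agonist stimulated wells alone and 100% = agonist stimulated wells plus saturating reference antagonist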
An asterisk follows results filed as active; x = no result given. This is a sample that favours compounds with a hit; in the whole collection about 2.7% have one here.

SMILES	Lipid droplet	MC4R barr agon	PREPL inhibitor	NTR1 agonist	MC4R antag cAMP	HTR2A ag	cAMP nonselect	MC4R antag conf
COc1ccc(C(C(=O)NC(C)(C)C)N(C(=O)CCC(=O)Nc2cc(C)on2)c2ccccc2F)cc1 (stereo unspecified)	2.0	1.6	7.4	2.5	30.1*	-0.1	-1.0	-8.2
COc1ccc(S(=O)(=O)N(C)c2ccc(C(=O)Nc3cccnc3)cc2)cc1OC	-10.5	-1.7	x	0.5	-6.8	1.5	x	x
Cc1ccc(NCc2nc(SCC(=O)Nc3ccccc3)n[nH]2)cc1	6.3	-0.6	9.1	2.0	9.3	-0.8	x	x
CSc1ncccc1C(=O)OCC(=O)N(CC(C)C)c1c(N)n(Cc2ccccc2)c(=O)[nH]c1=O	0.4	-0.8	4.5	-1.4	2.8	-3.3	x	x
COC(=O)c1c(NC(C)=O)sc(C)c1C	40.2	-1.9	15.2	0.6	13.6	0.0	x	x
O=C(COC(=O)/C=C/c1cccc([N+](=O)[O-])c1)Nc1ccc(Cl)cn1	x	-1.6	18.4	0.5	1.7	-6.2	x	x
O=C1NC[C@H](c2ccccc2)OC(=O)[C@H](Cc2ccc(F)cc2)C/C=C\C[C@H]1CC(=O)N(CCO)Cc1ccccc1	x	1.3	34.4	7.8	39.3*	7.2	-1.8	-6.0
CC(Sc1cccc[n+]1[O-])C(=O)NC1CCCCC1C (stereo unspecified)	x	-0.6	7.8	0.6	8.0	-0.5	x	x
Cc1ccc(C(=O)C(C)OC(=O)c2cc3cc([N+](=O)[O-])ccc3oc2=O)cc1 (stereo unspecified)	-24.5	-3.3	-2.5	4.7	33.4*	-5.6	7.8	13.5
CN(c1ccc(OCC(=O)OCC(=O)Nc2ccccc2)cc1)S(=O)(=O)c1cccs1	-1.7	-0.6	-4.9	-1.5	30.6*	-4.5	13.7*	36.7*
CC(c1ccccc1C(O)(c1ccccc1)c1ccccc1)N(C)C (stereo unspecified)	-25.9	4.2	18.1	3.2	29.5*	2.0	-8.7	2.9
O=C(Nc1ccc2c(c1)OCO2)C1CC(c2cccc(Br)c2)=NO1 (stereo unspecified)	x	-0.1	1.7	-0.1	3.2	-3.8	x	x
Cc1onc(-c2ccccc2Cl)c1C(=O)NNC(=O)c1nn(C)cc1Cl	2.9	-0.4	18.4	-0.2	36.3*	0.4	-3.4	-12.8
COc1cccc(CNC(=O)COC(=O)CCS(=O)(=O)c2ccc(C)cc2)c1	x	-1.9	x	-1.1	30.1*	4.4	0.1	10.1
COc1ccc(CCNC2=C(Cl)C(=O)N(CCc3ccc(OC)c(OC)c3)C2=O)cc1OC	-34.7	-0.4	5.1	17.9	31.2*	1.3	4.6	16.5
O=C(Cc1coc2ccc3ccccc3c12)NCc1ccccc1	0.8	-3.1	-9.2	0.9	6.5	-4.8	x	x
Cc1ccc(NC(=O)c2cc(N3C(=O)C=CC3=O)ccc2Cl)cc1C	0.5	-1.6	-3.6	-0.2	56.9*	0.8	8.2	11.5
CC(=O)Oc1ccc2nc(-c3ccco3)oc(=O)c2c1	x	0.1	-0.7	1.9	33.8*	3.6	12.7	39.2*
COc1ccc(OC)c(Cc2nnc(CCC(=O)N3CCCCC3c3nccs3)o2)c1 (stereo unspecified)	-15.5	0.7	1.1	2.9	29.9*	-3.3	-5.4	-20.9
CCOC(=O)C1CCN(C(=O)Cn2c(=O)c3cccn3c3cccnc32)CC1	7.0	-3.8	-0.8	-0.2	-0.1	3.2	x	x
CCOC(=O)c1sc2cc([N+](=O)[O-])cc(SCC(=O)OC)c2c1N	10.1	-3.1	23.8	-4.3	15.2	-2.8	x	x
COc1ccccc1-n1c(SCC(N)=O)nc2c(c1=O)SCC2	x	-1.1	-1.2	-1.2	1.9	3.2	x	x
c1ccc(-n2cnc3cc(NCc4ccncc4)ccc32)cc1	0.1	-1.8	29.0	2.0	4.7	-1.2	x	x
COC(=O)c1cccc(-n2c(=O)n(Cc3ccccc3)c(=O)c3[nH]cnc32)c1C	x	-2.9	1.2	-0.6	5.8	-5.2	x	x
COCCNC(=O)c1ccccc1NC(=O)Nc1ccccc1	25.3	-0.3	3.6	0.2	30.8*	-0.6	3.0	10.7
SMILES	Lipid droplet	MC4R barr agon	PREPL inhibitor	NTR1 agonist	MC4R antag cAMP	HTR2A ag	cAMP nonselect	MC4R antag conf
CCC(c1nnc(SCC(=O)Nc2c(F)cccc2F)n1Cc1ccccc1)N(C)C (stereo unspecified)	-2.4	-1.0	14.6	0.8	5.0	13.8	x	x
O=C(c1ccco1)N1CCN(c2ncnc3scc(-c4ccc(Cl)cc4)c23)CC1	x	4.0	x	x	30.5*	14.3	-3.5	6.1
CC(=O)c1ccc(N2CCN(Cc3nc(Cc4ccccc4)no3)CC2)cc1	-0.8	-1.7	3.7	0.7	-5.7	-1.0	x	x
Cc1ccc(NC(=O)C(=O)NCC2CCCO2)cc1C (stereo unspecified)	5.6	2.0	7.2	1.3	35.6*	1.8	0.6	-6.4
CN(C)c1ccnc(Nc2ccc(O)cc2)c1C#N	20.3	1.4	9.2	-0.3	29.3*	7.1	-1.3	3.0
N/C(=N\OC(=O)c1cc([N+](=O)[O-])ccc1Cl)c1cccnc1	-8.3	0.7	-5.8	2.0	61.7*	0.9	18.1*	47.2*
O=C1OC(c2ccccc2)=NC12CC2c1ccc(Cl)cc1 (stereo unspecified)	-0.7	-0.5	-6.2	25.3	28.7*	1.5	-0.1	3.9
C[C@@H](C(=O)NC1CCN(Cc2ccccc2)CC1)N1C(=O)N2CCc3c([nH]c4ccccc34)[C@@]2(C)C1=O	x	0.5	16.2	0.6	4.2	-7.7	x	x
Cc1ccc(S(=O)(=O)N(C)CC(=O)OCC(=O)N2CCN(c3ccccc3)CC2)cc1	31.1	-0.9	28.0	0.7	33.2*	-0.9	19.9*	20.9
CCN(CC)C(=O)c1sc2c(c1C)c(=O)n(-c1ccc(OC)cc1OC)c(=O)n2CC(=O)c1ccccc1	-2.1	-1.7	7.0	3.0	1.1	2.5	x	x
Cc1onc(-c2c(Cl)cccc2Cl)c1C(=O)N=C(N)N1CCCC1	8.2	-1.4	22.1	1.1	-3.3	-2.2	x	x
